Data from ChEMBL document CHEMBL3763128, “Synthesis and antibacterial evaluation of novel 4″-glycyl linked quinolyl-azithromycins with potent activity against macrolide-resistant pathogens” (2016).
Converted amounts (≈) assume the structure as drawn.

Key:
Format in all cases: functional
[1] = test system: Haemophilus influenzae; test: Antibacterial activity against Haemophilus influenzae by agar microdilution method
Procedure, shortened: (§1)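 MIC by agar microdilution following NCCLS guidelines. Values in μg/mL. Only differences of more than one twofold dilution were treated as significant. Ery-S denotes erythromycin-susceptible strains.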

[2] = test system: Staphylococcus aureus; test: Antibacterial activity against erythromycin-susceptible Staphylococcus aureus by agar microdilution method; procedure, shortened: as §1
[3] = test system: Streptococcus pyogenes; test: Antibacterial activity against efflux mediated macrolide resistant Streptococcus pyogenes by agar microdilution method
Procedure, shortened: (§2)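 Agar microdilution per NCCLS guidelines; MIC reported in μg/mL; differences treated as significant only when more than a factor of 2 (one dilution) apart.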

[4] = test system: Streptococcus pneumoniae; test: Antibacterial activity against erythromycin-susceptible Streptococcus pneumoniae by agar microdilution method; procedure, shortened: as §1
[5] = test system: Staphylococcus aureus; test: Antibacterial activity against efflux mediated macrolide resistant Staphylococcus aureus by agar microdilution method; procedure, shortened: as §2
[6] = test system: Staphylococcus aureus; test: Antibacterial activity against inducibly macrolide-lincosamide-streptogramin B resistant Staphylococcus aureus by agar microdilution method; procedure, shortened: as §2
[7] = test system: Streptococcus pneumoniae; test: Antibacterial activity against constitutive macrolide-lincosamide-streptogramin B resistant Streptococcus pneumoniae by agar microdilution method; procedure, shortened: as §2
[8] = test system: Staphylococcus aureus; test: Antibacterial activity against constitutive macrolide-lincosamide-streptogramin B resistant Staphylococcus aureus by agar microdilution method; procedure, shortened: as §2
[9] = test system: Streptococcus pneumoniae; test: Antibacterial activity against efflux mediated macrolide resistant Streptococcus pneumoniae by agar microdilution method; procedure, shortened: as §2
[10] = test system: Moraxella catarrhalis; test: Antibacterial activity against Moraxella catarrhalis by agar microdilution method; procedure, shortened: as §1
[11] = test system: Streptococcus pyogenes; test: Antibacterial activity against inducibly macrolide-lincosamide-streptogramin B resistant Streptococcus pyogenes by agar microdilution method; procedure, shortened: as §2
[12] = test system: Streptococcus pyogenes; test: Antibacterial activity against erythromycin-susceptible Streptococcus pyogenes by agar microdilution method; procedure, shortened: as §1
[13] = test system: Streptococcus pyogenes; test: Antibacterial activity against constitutive macrolide-lincosamide-streptogramin B resistant Streptococcus pyogenes by agar microdilution method; procedure, shortened: as §2

Compound | MIC [1] | MIC [2] | MIC [3] | MIC [4] | MIC [5] | MIC [6] | MIC [7] | MIC [8] | MIC [9] | MIC [10] | MIC [11] | MIC [12] | MIC [13]
CC[C@H]1OC(=O)[C@@H](C)[C@H](O[C@@H]2C[C@](C)(OC)[C@H](OC(=O)CNC(=O)CCNCCNc3cc4c(=O)c(C(=O)O)cn(C5CC5)c4cc3Cl)[C@@H](C)O2)[C@H](C)[C@H](O[C@H]2O[C@@H](C)C[C@@H](N(C)C)[C@@H]2O)[C@@](C)(O)C[C@H](C)CN(C)[C@@H](C)[C@H](O)[C@@]1(C)O (stereo in doubt) | 0.5 µg/mL (≈ 0.423 µM) | ≤ 0.125 µg/mL | 0.25 µg/mL (≈ 0.212 µM) | ≤ 0.125 µg/mL | 0.5 µg/mL (≈ 0.423 µM) | 1 µg/mL (≈ 0.846 µM) | 0.5 µg/mL (≈ 0.423 µM) | > 64 µg/mL | 0.25 µg/mL (≈ 0.212 µM) | 0.125 µg/mL (≈ 0.106 µM) | 0.25 µg/mL (≈ 0.212 µM) | ≤ 0.125 µg/mL | 0.5 µg/mL (≈ 0.423 µM)
CCC1OC(=O)[C@H](C)[C@@H](O[C@H]2C[C@@](C)(OC)[C@@H](OC(=O)CNCCNC(=O)CSc3cnc4ccccc4n3)[C@H](C)O2)C(C)[C@@H](O[C@@H]2O[C@H](C)C[C@H](N(C)C)[C@H]2O)[C@](C)(O)C[C@@H](C)CN(C)[C@H](C)[C@@H](O)[C@]1(C)O (single isomer, unassigned) | 8 µg/mL (≈ 7.61 µM) | 8 µg/mL (≈ 7.61 µM) | – | ≤ 0.125 µg/mL | 1 µg/mL (≈ 0.951 µM) | 0.25 µg/mL (≈ 0.238 µM) | 8 µg/mL (≈ 7.61 µM) | > 64 µg/mL | – | 8 µg/mL (≈ 7.61 µM) | 1 µg/mL (≈ 0.951 µM) | ≤ 0.125 µg/mL | 8 µg/mL (≈ 7.61 µM)
CC[C@H]1OC(=O)[C@@H](C)[C@H](O[C@@H]2C[C@](C)(OC)[C@H](OC(=O)CNCCCNCCNc3cc4c(=O)c(C(=O)O)cn(C5CC5)c4cc3Cl)[C@@H](C)O2)[C@H](C)[C@H](O[C@H]2O[C@@H](C)C[C@@H](N(C)C)[C@@H]2O)[C@@](C)(O)C[C@H](C)CN(C)[C@@H](C)[C@H](O)[C@@]1(C)O | 0.5 µg/mL (≈ 0.428 µM) | ≤ 0.125 µg/mL | – | ≤ 0.125 µg/mL | 0.25 µg/mL (≈ 0.214 µM) | 0.25 µg/mL (≈ 0.214 µM) | – | > 64 µg/mL | – | ≤ 0.125 µg/mL | – | ≤ 0.125 µg/mL | –
CCC1OC(=O)[C@H](C)[C@@H](O[C@H]2C[C@@](C)(OC)[C@@H](OC(=O)CNC(=O)CCNCCOCCNc3cc4c(cc3F)c(=O)c(C(=O)O)cn4C3CC3)[C@H](C)O2)C(C)[C@@H](O[C@@H]2O[C@H](C)C[C@H](N(C)C)[C@H]2O)[C@](C)(O)C[C@@H](C)CN(C)[C@H](C)[C@@H](O)[C@]1(C)O (single isomer, unassigned) | 4 µg/mL (≈ 3.31 µM) | 0.25 µg/mL (≈ 0.207 µM) | 8 µg/mL (≈ 6.61 µM) | ≤ 0.125 µg/mL | 4 µg/mL (≈ 3.31 µM) | 4 µg/mL (≈ 3.31 µM) | 8 µg/mL (≈ 6.61 µM) | > 64 µg/mL | 4 µg/mL (≈ 3.31 µM) | 1 µg/mL (≈ 0.827 µM) | 4 µg/mL (≈ 3.31 µM) | ≤ 0.125 µg/mL | 16 µg/mL (≈ 13.2 µM)
CCC1OC(=O)[C@H](C)[C@@H](O[C@H]2C[C@@](C)(OC)[C@@H](OC(=O)CNC(=O)CNC(=O)CSc3cnc4ccccc4n3)[C@H](C)O2)C(C)[C@@H](O[C@@H]2O[C@H](C)C[C@H](N(C)C)[C@H]2O)[C@](C)(O)C[C@@H](C)CN(C)[C@H](C)[C@@H](O)[C@]1(C)O (single isomer, unassigned) | 4 µg/mL (≈ 3.75 µM) | 1 µg/mL (≈ 0.939 µM) | 0.25 µg/mL (≈ 0.235 µM) | ≤ 0.125 µg/mL | 2 µg/mL (≈ 1.88 µM) | 0.5 µg/mL (≈ 0.469 µM) | 16 µg/mL (≈ 15 µM) | > 64 µg/mL | – | 4 µg/mL (≈ 3.75 µM) | 4 µg/mL (≈ 3.75 µM) | 0.25 µg/mL (≈ 0.235 µM) | 16 µg/mL (≈ 15 µM)
O=C(O)c1cn(C2CC2)c2cc(N3CCNCC3)c(F)cc2c1=O [CIPROFLOXACIN] | ≤ 0.125 µg/mL | ≤ 0.125 µg/mL | ≤ 0.125 µg/mL | ≤ 0.125 µg/mL | – | – | 0.25 µg/mL (≈ 0.754 µM) | – | 0.25 µg/mL (≈ 0.754 µM) | ≤ 0.125 µg/mL | 0.25 µg/mL (≈ 0.754 µM) | 2 µg/mL (≈ 6.04 µM) | 0.5 µg/mL (≈ 1.51 µM)
CC[C@H]1OC(=O)[C@H](C)C(=O)[C@H](C)[C@@H](O[C@@H]2O[C@H](C)C[C@H](N(C)C)[C@H]2O)[C@](C)(OCC=Cc2cnc3ccccc3c2)C[C@@H](C)C(=O)[C@H](C)[C@H]2NC(=O)O[C@@]21C [CETHROMYCIN] | 1 µg/mL (≈ 1.31 µM) | ≤ 0.125 µg/mL | – | ≤ 0.125 µg/mL | 0.25 µg/mL (≈ 0.326 µM) | 0.25 µg/mL (≈ 0.326 µM) | – | > 64 µg/mL | – | ≤ 0.125 µg/mL | – | ≤ 0.125 µg/mL | 1 µg/mL (≈ 1.31 µM)
CCC1OC(=O)[C@H](C)[C@@H](O[C@H]2C[C@@](C)(OC)[C@@H](OC(=O)CNCCSc3cnc4ccccc4n3)[C@H](C)O2)C(C)[C@@H](O[C@@H]2O[C@H](C)C[C@H](N(C)C)[C@H]2O)[C@](C)(O)C[C@@H](C)CN(C)[C@H](C)[C@@H](O)[C@]1(C)O (single isomer, unassigned) | 4 µg/mL (≈ 4.02 µM) | 2 µg/mL (≈ 2.01 µM) | 0.25 µg/mL (≈ 0.251 µM) | ≤ 0.125 µg/mL | 2 µg/mL (≈ 2.01 µM) | 0.5 µg/mL (≈ 0.503 µM) | 16 µg/mL (≈ 16.1 µM) | > 64 µg/mL | – | 1 µg/mL (≈ 1.01 µM) | 4 µg/mL (≈ 4.02 µM) | ≤ 0.125 µg/mL | 16 µg/mL (≈ 16.1 µM)
